Key:
FGFR1 = test: MIB washout assay; type: binding, Human; conditions: H23 cells, 1 μM 4h, MIB pulldown ratio SM1-71/SM1-71-R
TNIK = test: MIB washout assay; type: binding, Human; conditions: H23 cells, 1 μM 4h, MIB pulldown ratio SM1-71/SM1-71-R
MAP2K1/2 = test: MIB dose-dependent kinase inhibition assay; type: binding, Human; conditions: read-out: IC50 in the MIB assay, H23 cell lysate, overnight 4°C
TGFBR1 = test: MIB washout assay; type: binding, Human; conditions: H23 cells, 1 μM 4h, MIB pulldown ratio SM1-71/SM1-71-R
MAPK1 = MAPK1 (Homo sapiens, UniProt P28482); test: mass shift assay; type: binding; conditions: incubated 4 and 24h
Summary of the method: (§1)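 Kinase protein at 0.12 mM in 10 mM HEPES pH 7.5, 500 mM NaCl, incubated with 0.2 mM test compound at 4°C for 4 h and 24 h. Samples were diluted in 0.1% formic acid and desalted on a C3 pre-column. ESI-TOF was run in positive mode at 120 V, and intact mass was obtained by deconvolution to detect the adduct.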

PKMYT1 = test: MIB washout assay; type: binding, Human; conditions: H23 cells, 1 μM 4h, MIB pulldown ratio SM1-71/SM1-71-R
STK16 = test: MIB washout assay; type: binding, Human; conditions: H23 cells, 1 μM 4h, MIB pulldown ratio SM1-71/SM1-71-R
PIP5K1A = test: MIB washout assay; type: binding, Human; conditions: H23 cells, 1 μM 4h, MIB pulldown ratio SM1-71/SM1-71-R
EPHB2 = test: MIB washout assay; type: binding, Human; conditions: H23 cells, 1 μM 4h, MIB pulldown ratio SM1-71/SM1-71-R
MAP2K2 [1] = test: MIB washout assay; type: binding, Human; conditions: H23 cells, 1 μM 4h, MIB pulldown ratio SM1-71/SM1-71-R
EPHA10 = test: MIB washout assay; type: binding, Human; conditions: H23 cells, 1 μM 4h, MIB pulldown ratio SM1-71/SM1-71-R
EPHA2 = test: MIB washout assay; type: binding, Human; conditions: H23 cells, 1 μM 4h, MIB pulldown ratio SM1-71/SM1-71-R
ACVR1 = test: MIB washout assay; type: binding, Human
PRKDC = test: MIB washout assay; type: binding, Human; conditions: H23 cells, 1 μM 4h, MIB pulldown ratio SM1-71/SM1-71-R
CSNK1E = test: MIB washout assay; type: binding, Human; conditions: H23 cells, 1 μM 4h, MIB pulldown ratio SM1-71/SM1-71-R
IGF1R = test: MIB washout assay; type: binding, Human; conditions: H23 cells, 1 μM 4h, MIB pulldown ratio SM1-71/SM1-71-R
TEC = test: MIB washout assay; type: binding, Human
LIMK1 = LIMK1 (Homo sapiens, UniProt P53667); test: MIB washout assay; type: binding; conditions: H23 cells, 1 μM 4h, MIB pulldown ratio SM1-71/SM1-71-R
GAK [2] = biological target: T1, GAK (Homo sapiens, UniProt O14976); test: MIB washout assay; type: binding; conditions: H23 cells, 1 μM 4h, MIB pulldown ratio SM1-71/SM1-71-R
T1 sequence (O14976 1-1311): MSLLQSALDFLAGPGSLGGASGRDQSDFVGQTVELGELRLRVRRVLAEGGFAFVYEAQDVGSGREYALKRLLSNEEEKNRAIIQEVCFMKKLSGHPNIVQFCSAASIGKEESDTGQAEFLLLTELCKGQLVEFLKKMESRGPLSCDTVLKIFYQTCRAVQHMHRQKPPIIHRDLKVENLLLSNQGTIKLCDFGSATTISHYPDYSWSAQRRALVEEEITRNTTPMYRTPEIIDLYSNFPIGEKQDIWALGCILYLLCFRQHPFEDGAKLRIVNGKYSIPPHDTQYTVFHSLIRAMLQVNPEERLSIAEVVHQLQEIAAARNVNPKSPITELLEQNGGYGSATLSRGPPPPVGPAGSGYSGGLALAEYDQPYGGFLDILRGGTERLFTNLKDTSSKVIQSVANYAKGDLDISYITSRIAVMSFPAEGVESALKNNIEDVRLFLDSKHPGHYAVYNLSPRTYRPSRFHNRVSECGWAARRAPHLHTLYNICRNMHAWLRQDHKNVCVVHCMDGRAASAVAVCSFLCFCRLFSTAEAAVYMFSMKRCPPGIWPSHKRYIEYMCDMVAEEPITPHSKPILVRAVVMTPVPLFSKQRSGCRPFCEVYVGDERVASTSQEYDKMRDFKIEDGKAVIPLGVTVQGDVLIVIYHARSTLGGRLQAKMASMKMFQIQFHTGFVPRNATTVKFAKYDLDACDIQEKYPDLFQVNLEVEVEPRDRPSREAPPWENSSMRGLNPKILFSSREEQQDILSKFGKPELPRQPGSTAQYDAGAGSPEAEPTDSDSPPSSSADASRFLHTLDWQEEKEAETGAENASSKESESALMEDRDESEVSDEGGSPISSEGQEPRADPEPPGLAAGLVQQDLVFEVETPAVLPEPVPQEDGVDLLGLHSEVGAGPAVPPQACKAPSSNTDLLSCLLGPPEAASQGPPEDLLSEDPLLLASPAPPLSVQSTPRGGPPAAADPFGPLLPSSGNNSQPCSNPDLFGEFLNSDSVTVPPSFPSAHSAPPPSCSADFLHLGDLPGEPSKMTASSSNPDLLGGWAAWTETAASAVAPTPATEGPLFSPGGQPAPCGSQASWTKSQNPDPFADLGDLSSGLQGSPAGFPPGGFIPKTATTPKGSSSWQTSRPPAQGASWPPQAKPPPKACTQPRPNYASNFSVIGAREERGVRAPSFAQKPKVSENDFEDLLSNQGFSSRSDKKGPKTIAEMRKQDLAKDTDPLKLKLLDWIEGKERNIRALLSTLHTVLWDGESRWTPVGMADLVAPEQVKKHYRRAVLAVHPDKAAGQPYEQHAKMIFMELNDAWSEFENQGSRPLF

GAK [3] = biological target: T1, GAK; test: MIB dose-dependent kinase inhibition assay; type: binding; conditions: read-out: IC50 in the MIB assay, H23 cell lysate, overnight 4°C
MAP2K2 [4] = biological target: MAP2K2 (Homo sapiens, UniProt P36507); test: mass shift assay; type: binding; conditions: incubated 4 and 24h
Summary of the method: as §1

MAPK3 = test: MIB washout assay; type: binding, Human; conditions: H23 cells, 1 μM 4h, MIB pulldown ratio SM1-71/SM1-71-R
HCK = test: MIB washout assay; type: binding, Human; conditions: H23 cells, 1 μM 4h, MIB pulldown ratio SM1-71/SM1-71-R
[5] = H23 cells, 1 μM 4h, 0h post-washout, MIB pulldown ratio SM1-71/SM1-71-R
[6] = H23 cells, 1 μM 4h, 6h post-washout, MIB pulldown ratio SM1-71/SM1-71-R

LIMK1, sequence (P53667 whole entry): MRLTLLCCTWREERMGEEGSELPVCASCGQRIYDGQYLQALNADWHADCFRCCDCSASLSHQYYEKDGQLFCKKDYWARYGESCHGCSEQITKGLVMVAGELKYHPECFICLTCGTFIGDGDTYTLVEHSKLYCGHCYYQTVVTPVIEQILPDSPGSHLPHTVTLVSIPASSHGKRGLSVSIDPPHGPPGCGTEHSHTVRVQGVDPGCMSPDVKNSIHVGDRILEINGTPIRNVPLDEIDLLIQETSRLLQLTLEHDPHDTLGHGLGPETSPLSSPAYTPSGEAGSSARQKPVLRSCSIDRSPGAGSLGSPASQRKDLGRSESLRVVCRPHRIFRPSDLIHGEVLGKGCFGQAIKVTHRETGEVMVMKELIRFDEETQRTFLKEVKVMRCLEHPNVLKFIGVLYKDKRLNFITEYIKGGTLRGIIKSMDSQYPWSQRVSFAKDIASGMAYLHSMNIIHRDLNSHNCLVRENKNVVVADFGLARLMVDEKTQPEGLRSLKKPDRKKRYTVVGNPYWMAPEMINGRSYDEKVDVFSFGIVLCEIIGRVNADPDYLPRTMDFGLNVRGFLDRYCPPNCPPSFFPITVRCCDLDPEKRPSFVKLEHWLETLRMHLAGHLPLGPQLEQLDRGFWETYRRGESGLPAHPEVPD
MAPK1, sequence (P28482 whole entry, species assumed): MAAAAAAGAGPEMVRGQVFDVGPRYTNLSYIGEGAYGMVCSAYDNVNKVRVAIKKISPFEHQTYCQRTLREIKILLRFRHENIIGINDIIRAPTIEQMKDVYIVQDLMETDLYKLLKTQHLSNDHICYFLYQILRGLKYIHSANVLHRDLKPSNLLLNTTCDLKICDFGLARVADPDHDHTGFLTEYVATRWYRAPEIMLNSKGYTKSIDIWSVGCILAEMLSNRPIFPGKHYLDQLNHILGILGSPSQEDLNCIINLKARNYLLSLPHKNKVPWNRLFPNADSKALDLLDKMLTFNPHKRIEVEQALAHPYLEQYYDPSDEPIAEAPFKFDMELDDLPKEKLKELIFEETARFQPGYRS
MAP2K2 (Homo sapiens, UniProt P36507), sequence (P36507 whole entry, species assumed): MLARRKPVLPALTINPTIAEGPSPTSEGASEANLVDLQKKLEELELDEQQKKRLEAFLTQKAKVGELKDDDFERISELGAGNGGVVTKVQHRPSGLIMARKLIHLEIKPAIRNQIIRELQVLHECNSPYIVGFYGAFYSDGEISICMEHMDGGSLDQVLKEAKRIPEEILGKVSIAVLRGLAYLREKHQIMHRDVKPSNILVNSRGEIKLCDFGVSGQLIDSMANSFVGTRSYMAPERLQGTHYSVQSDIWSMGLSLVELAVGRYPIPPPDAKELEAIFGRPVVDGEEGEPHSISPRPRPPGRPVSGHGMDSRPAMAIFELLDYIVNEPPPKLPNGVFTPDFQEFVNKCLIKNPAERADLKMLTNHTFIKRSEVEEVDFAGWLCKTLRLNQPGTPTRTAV

C=CC(=O)Nc1ccccc1Nc1nc(Nc2ccc(N3CCN(C)CC3)cc2)ncc1Cl [SM1-71]
BI-0h (FGFR1; 0h post-washout): 0.45
BI-6h (FGFR1; 6h post-washout): 0.42
BI-0h (TNIK; 0h post-washout): 0.67
BI-6h (TNIK; 6h post-washout): 0.74
IC50 (MAP2K1/2): < 10 nM
BI-0h (TGFBR1; 0h post-washout): 1.09
BI-6h (TGFBR1; 6h post-washout): 0.8
covalent adduct formation (mass shift) (MAPK1): formed covalent adducts
BI-0h (PKMYT1; 0h post-washout): 0.47
BI-6h (PKMYT1; 6h post-washout): 0.8
BI-0h (STK16; 0h post-washout): 0.51
BI-6h (STK16; 6h post-washout): 0.76
BI-0h (PIP5K1A; 0h post-washout): 0.56
BI-6h (PIP5K1A; 6h post-washout): 0.75
BI-0h (EPHB2; 0h post-washout): 0.7
BI-6h (EPHB2; 6h post-washout): 0.5
BI-0h (MAP2K2 [1]; 0h post-washout): 0.03
BI-6h (MAP2K2 [1]; 6h post-washout): 0.18
BI-0h (EPHA10; 0h post-washout): 0.72
BI-6h (EPHA10; 6h post-washout): 0.63
BI-0h (EPHA2; 0h post-washout): 0.71
BI-6h (EPHA2; 6h post-washout): 0.49
BI-0h (ACVR1; [5]): 0.81
BI-6h (ACVR1; [6]): 0.3
Binding (ACVR1; class from BI 0h and 6h): Weakly Irreversible
BI-0h (PRKDC; 0h post-washout): 0.76
BI-6h (PRKDC; 6h post-washout): 0.77
BI-0h (CSNK1E; 0h post-washout): 0.79
BI-6h (CSNK1E; 6h post-washout): 0.58
BI-0h (IGF1R; 0h post-washout): 0.45
BI-6h (IGF1R; 6h post-washout): 0.64
BI-0h (TEC; [5]): 1.02
BI-6h (TEC; [6]): 1.43
Binding (TEC; class from BI 0h and 6h): Strongly Reversible (BI0h,6h greater than 1 suggesting a strong preference for reversible mode of inhibition)
BI-0h (LIMK1; 0h post-washout): 0.21
BI-6h (LIMK1; 6h post-washout): 0.23
BI-0h (GAK [2]; 0h post-washout): 0.07
BI-6h (GAK [2]; 6h post-washout): 0.04
IC50 (GAK [3]): < 10 nM
covalent adduct formation (mass shift) (MAP2K2 [4]): formed covalent adducts
BI-0h (MAPK3; 0h post-washout): 0.62
BI-6h (MAPK3; 6h post-washout): 0.54
BI-0h (HCK; 0h post-washout): 1.3
BI-6h (HCK; 6h post-washout): 0.85

Source: paper PMC6634314 (Cell chemical biology, 2019)
